According to ChEMBL document CHEMBL1156388, “Modulation of the multidrug-resistance phenotype by new tropane alkaloid aromatic esters from Erythroxylum pervillei” (J Nat Prod, 2001):
pIC50: −log10 of the molar value. In brackets after ≈: the same amount, converted by molar mass. Activity calls are given as the source filed them. The calls are words filed in the database; no cut-off is given here.

Key:
LOX IMVI [1] = assay: Increase in DINIB-induced cytotoxicity against human LOXIMVI at 0.8 to 12.5 ug/mL; type: functional, cell-based
How it was run: (§1)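 Modulator dose ranges were chosen to give full dose–response curves and were combined with DINIB, an MDR-substrate cytotoxic agent, at nontoxic modulator concentrations. 5-Fluorouracil, a non-MDR agent, served as the negative-control drug. MDR1 expression and function: HCT-15 and UO-31 high, CAKI-1 moderate, LOX IMVI none (no MDR phenotype). The read-out was enhancement of DINIB growth inhibition.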

[2] = Cytotoxicity against human multidrug-resistant KBV1 cells in presence of vinblastin; type: functional; details: KB-V1, read-out: ED50 (the source's name)
KB = assay: Cytotoxicity against human KB cells; type: functional; details: read-out: ED50 (the source's name)
SW626 = assay: Cytotoxicity against human SW626 cells; type: functional; details: read-out: ED50 (the source's name)
Col2 = assay: Cytotoxicity against human Col2 cells; type: functional; details: read-out: ED50 (the source's name)
SK-OV-3 = assay: Cytotoxicity against human SKOV3 cells; type: functional, cell-based
[3] = Cytotoxicity against human multidrug-resistant SKVLB1 cells; type: functional, cell-based
Lu1 = assay: Cytotoxicity against human Lu1 cells; type: functional; details: read-out: ED50 (the source's name)
LNCaP = assay: Cytotoxicity against human LNCAP cells; type: functional; details: read-out: ED50 (the source's name)
[4] = Cytotoxicity against human BC1 cells; type: functional; details: read-out: ED50 (the source's name)
[5] = Cytotoxicity against human multidrug-resistant SKVLB1 cells in presence of adriamycin; type: functional, cell-based
[6] = Cytotoxicity against human multidrug-resistant KBV1 cells in absence of vinblastin; type: functional; details: KB-V1, read-out: ED50 (the source's name)
[7] = target: T1, ATP-dependent translocase ABCB1 (Homo sapiens, UniProt P08183); assay: Modulation of P-gp in human CAKI1 cells assessed as increase in DINIB-induced cytotoxicity at 0.2 to 12.5 ug/mL; type: cell-based; details: caki-1; how it was run: as §1
T1 sequence (P08183 whole entry): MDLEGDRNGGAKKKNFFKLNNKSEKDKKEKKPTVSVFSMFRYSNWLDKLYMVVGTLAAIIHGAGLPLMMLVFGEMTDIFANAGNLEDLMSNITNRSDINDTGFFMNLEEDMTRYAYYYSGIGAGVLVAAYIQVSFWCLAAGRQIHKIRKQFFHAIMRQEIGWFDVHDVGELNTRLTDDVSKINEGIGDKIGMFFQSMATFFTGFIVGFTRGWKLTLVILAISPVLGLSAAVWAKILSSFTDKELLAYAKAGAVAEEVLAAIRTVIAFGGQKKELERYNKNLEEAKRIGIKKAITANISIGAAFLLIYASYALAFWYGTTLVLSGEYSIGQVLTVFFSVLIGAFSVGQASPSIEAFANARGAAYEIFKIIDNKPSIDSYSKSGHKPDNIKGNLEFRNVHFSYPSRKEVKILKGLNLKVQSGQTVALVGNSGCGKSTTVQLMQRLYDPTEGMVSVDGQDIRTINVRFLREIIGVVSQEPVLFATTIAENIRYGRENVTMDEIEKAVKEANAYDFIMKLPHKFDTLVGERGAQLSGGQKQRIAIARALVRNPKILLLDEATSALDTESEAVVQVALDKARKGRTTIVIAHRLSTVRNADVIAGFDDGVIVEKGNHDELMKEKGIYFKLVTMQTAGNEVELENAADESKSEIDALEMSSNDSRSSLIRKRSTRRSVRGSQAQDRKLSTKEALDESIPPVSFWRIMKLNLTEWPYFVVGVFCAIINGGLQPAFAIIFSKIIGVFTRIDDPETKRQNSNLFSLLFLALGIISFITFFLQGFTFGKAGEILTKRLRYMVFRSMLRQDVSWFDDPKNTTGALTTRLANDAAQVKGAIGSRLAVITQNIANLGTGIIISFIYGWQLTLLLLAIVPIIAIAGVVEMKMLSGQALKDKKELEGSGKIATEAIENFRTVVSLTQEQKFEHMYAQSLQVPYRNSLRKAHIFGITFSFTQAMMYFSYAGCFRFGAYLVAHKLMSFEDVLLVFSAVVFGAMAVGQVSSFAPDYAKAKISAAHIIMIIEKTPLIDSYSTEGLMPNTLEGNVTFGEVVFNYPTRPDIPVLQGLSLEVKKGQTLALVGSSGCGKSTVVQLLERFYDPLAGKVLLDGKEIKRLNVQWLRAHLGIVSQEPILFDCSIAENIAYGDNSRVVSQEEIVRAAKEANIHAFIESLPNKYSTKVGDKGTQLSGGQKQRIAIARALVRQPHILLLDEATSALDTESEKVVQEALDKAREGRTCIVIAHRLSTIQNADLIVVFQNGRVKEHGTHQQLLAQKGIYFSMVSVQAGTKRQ

LOX IMVI [8] = assay: Increase in DINIB-induced cytotoxicity against human LOXIMVI at 0.2 to 12.5 ug/mL; type: functional, cell-based; how it was run: as §1
[9] = target: T1, ATP-dependent translocase ABCB1; assay: Modulation of P-gp in human UO31 cells assessed as increase in DINIB-induced cytotoxicity at 0.2 to 12.5 ug/mL; type: cell-based; details: uo-31; how it was run: as §1
[10] = target: T1, ATP-dependent translocase ABCB1; assay: Modulation of P-gp in human HCT15 cells assessed as increase in DINIB-induced cytotoxicity at 0.2 to 12.5 ug/mL; type: cell-based; details: hct-15; how it was run: as §1
[11] = target: T1, ATP-dependent translocase ABCB1; assay: Modulation of P-gp in human UO31 cells assessed as increase in DINIB-induced cytotoxicity at 1.5 to 25 ug/mL; type: cell-based; details: uo-31
How it was run: (§2)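 NCI tumour-panel lines of differing MDR1 expression and function (HCT-15 and UO-31 high, CAKI-1 moderate, LOX IMVI none) were exposed to the MDR-substrate cytotoxin DINIB with or without modulator. 5-Fluorouracil, a non-MDR agent, served as the negative control; verapamil and cyclosporin A were reference modulators. Modulator concentrations spanned full dose–response curves. Maximum escalation of DINIB toxicity was taken at nontoxic modulator concentrations.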

LOX IMVI [12] = assay: Increase in DINIB-induced cytotoxicity against human LOXIMVI at 1.5 to 25 ug/mL; type: functional, cell-based; how it was run: as §2
[13] = target: T1, ATP-dependent translocase ABCB1; assay: Modulation of P-gp in human CAKI1 cells assessed as increase in DINIB-induced cytotoxicity at 1.5 to 25 ug/mL; type: cell-based; details: caki-1; how it was run: as §2
[14] = target: T1, ATP-dependent translocase ABCB1; assay: Modulation of P-gp in human HCT15 cells assessed as increase in DINIB-induced cytotoxicity at 1.5 to 25 ug/mL; type: cell-based; details: hct-15; how it was run: as §2
[15] = target: T1, ATP-dependent translocase ABCB1; assay: Modulation of P-gp in human CAKI1 cells assessed as increase in DINIB-induced cytotoxicity at 3.1 to 50 ug/mL; type: cell-based; details: caki-1; how it was run: as §1
[16] = target: T1, ATP-dependent translocase ABCB1; assay: Modulation of P-gp in human UO31 cells assessed as increase in DINIB-induced cytotoxicity at 3.1 to 50 ug/mL; type: cell-based; details: uo-31; how it was run: as §1
[17] = target: T1, ATP-dependent translocase ABCB1; assay: Modulation of P-gp in human HCT15 cells assessed as increase in DINIB-induced cytotoxicity at 3.1 to 50 ug/mL; type: cell-based; details: hct-15; how it was run: as §1
LOX IMVI [18] = assay: Increase in DINIB-induced cytotoxicity against human LOXIMVI at 3.1 to 50 ug/mL; type: functional, cell-based; how it was run: as §1
[19] = target: T1, ATP-dependent translocase ABCB1; assay: Modulation of P-gp in human UO31 cells assessed as increase in DINIB-induced cytotoxicity at 0.2 to 3.1 ug/mL; type: cell-based; details: uo-31; how it was run: as §1
[20] = target: T1, ATP-dependent translocase ABCB1; assay: Modulation of P-gp in human HCT15 cells assessed as increase in DINIB-induced cytotoxicity at 0.2 to 3.1 ug/mL; type: cell-based; details: hct-15; how it was run: as §1
LOX IMVI [21] = assay: Increase in DINIB-induced cytotoxicity against human LOXIMVI at 0.2 to 3.1 ug/mL; type: functional, cell-based; how it was run: as §1
[22] = target: T1, ATP-dependent translocase ABCB1; assay: Modulation of P-gp in human CAKI1 cells assessed as increase in DINIB-induced cytotoxicity at 0.2 to 3.1 ug/mL; type: cell-based; details: caki-1; how it was run: as §1

SMILES	EC50 [2]	EC50 (KB)	EC50 (SW626)	EC50 (Col2)	pIC50 (SK-OV-3)	pIC50 [3]	EC50 (Lu1)	EC50 (LNCaP)	EC50 [4]	pIC50 [5]	EC50 [6]	other results
COc1ccc(CCN(C)CCCC(C#N)(c2ccc(OC)c(OC)c2)C(C)C)cc1OC (stereo unspecified)												Activity (LOX IMVI [1]): Active
COc1cc(/C=C/C(=O)O[C@H]2[C@@H](O)[C@@H]3C[C@H](OC(=O)c4cc(OC)c(OC)c(OC)c4)C[C@H]2N3C)cc(OC)c1OC [PERVILLEINE A]	0.3 µg/mL	> 20 µg/mL	> 20 µg/mL	> 20 µg/mL	< 5.00	< 5.00	> 20 µg/mL	> 20 µg/mL	> 20 µg/mL	6.19	> 20 µg/mL	
COc1cc(/C=C/C(=O)O[C@H]2C[C@@H]3C[C@H](OC(=O)c4cc(OC)c(OC)c(OC)c4)C[C@H]2N3C)cc(OC)c1OC [PERVILLEINE B]	0.1 µg/mL	> 20 µg/mL	3.2 µg/mL (≈ 5.6 µM)	1.3 µg/mL (≈ 2.27 µM)	5.42	< 5.00	3.1 µg/mL (≈ 5.42 µM)	1 µg/mL (≈ 1.75 µM)	9.4 µg/mL (≈ 16.4 µM)	6.92	8.8 µg/mL (≈ 15.4 µM)	Activity [7]: Active; Activity (LOX IMVI [8]): inactive; Activity [9]: Active; Activity [10]: Active
COc1cc(/C=C/C(=O)O[C@H]2[C@@H](O)[C@@H]3C[C@H](OC(=O)c4cc(OC)c(OC)c(OC)c4)C[C@H]2[N+]3(C)[O-])cc(OC)c1OC (stereo partly specified)	> 20 µg/mL	> 20 µg/mL	> 20 µg/mL	> 20 µg/mL	< 5.00	< 5.00	> 20 µg/mL	> 20 µg/mL	> 20 µg/mL	< 5.00	> 20 µg/mL	
COc1cccc2c1C(=O)c1c(O)c3c(c(O)c1C2=O)C[C@@](O)(C(=O)CO)C[C@@H]3O[C@H]1C[C@H](N)[C@H](O)[C@H](C)O1 [DOXORUBICIN]					8.10	5.66						
COc1cc(/C=C/C(=O)O[C@H]2C[C@@H]3C[C@H](OC(=O)Cc4ccccc4)C[C@H]2N3C)cc(OC)c1OC [PERVILLEINE F]	0.2 µg/mL	> 20 µg/mL	> 20 µg/mL	4.9 µg/mL (≈ 9.89 µM)			> 20 µg/mL	> 20 µg/mL	> 20 µg/mL		> 20 µg/mL	Activity [11]: Active; Activity (LOX IMVI [12]): inactive; Activity [13]: Active; Activity [14]: Active
COc1cc(/C=C/C(=O)O[C@H]2C[C@@H]3C[C@H](OC(=O)Cc4cccc(O)c4)C[C@H]2N3C)cc(OC)c1OC [PERVILLEINE E]	1.9 µg/mL	14.7 µg/mL (≈ 28.7 µM)	8.4 µg/mL (≈ 16.4 µM)	13.4 µg/mL (≈ 26.2 µM)			> 20 µg/mL	> 20 µg/mL	> 20 µg/mL		> 20 µg/mL	
COc1cc2c(cc1OC)CN(CCc1ccc(NC(=O)c3cccc4c(=O)c5cccc(OC)c5[nH]c34)cc1)CC2					5.09	4.85				7.70		
COc1cc(C(=O)O[C@H]2C[C@H]3CC[C@@H](C2)N3C)cc(OC)c1OC	> 20 µg/mL	> 20 µg/mL	> 20 µg/mL	> 20 µg/mL			> 20 µg/mL	> 20 µg/mL	> 20 µg/mL		> 20 µg/mL	
COc1cc(/C=C/C(=O)O[C@@H]2C[C@@H]3[C@@H](OC(=O)/C=C/c4cc(OC)c(OC)c(OC)c4)[C@@H](O)[C@H](C2)N3C)cc(OC)c1OC [PERVILLEINE D]	0.2 µg/mL	11 µg/mL (≈ 17.9 µM)	6.5 µg/mL (≈ 10.6 µM)	4.9 µg/mL (≈ 7.98 µM)			15.1 µg/mL (≈ 24.6 µM)	14.1 µg/mL (≈ 23 µM)	15 µg/mL (≈ 24.4 µM)		9 µg/mL (≈ 14.7 µM)	Activity [15]: Active; Activity [16]: Active; Activity [17]: Active; Activity (LOX IMVI [18]): inactive
COc1cc(/C=C/C(=O)O[C@H]2C[C@H]3C[C@H](OC(=O)/C=C/c4cc(OC)c(OC)c(OC)c4)[C@@H](C2)N3C)cc(OC)c1OC [PERVILLEINE C]	0.1 µg/mL	2.2 µg/mL (≈ 3.68 µM)	1.4 µg/mL (≈ 2.34 µM)	4.1 µg/mL (≈ 6.86 µM)	5.55	< 5.00	2.3 µg/mL (≈ 3.85 µM)	> 20 µg/mL	2.8 µg/mL (≈ 4.68 µM)	7.10	9 µg/mL (≈ 15.1 µM)	Activity [19]: Active; Activity [20]: Active; Activity (LOX IMVI [21]): inactive; Activity [22]: Active
CN1C2C[C@@H](OC(=O)Cc3ccccc3)CC1[C@H](O)[C@@H]2O	> 20 µg/mL	> 20 µg/mL	> 20 µg/mL	> 20 µg/mL			> 20 µg/mL	> 20 µg/mL	> 20 µg/mL		> 20 µg/mL	
